What all share (format): functional
One assay deals with Pseudomonas aeruginosa. Briefly: Minimum inhibitory concentration against Pseudomonas aeruginosa UI-18. The following applies: Pseudomonas aeruginosa; read-out: MIC. Summed up:
(§1)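 Standard microdilution method against a panel of five Gram-negative and five Gram-positive bacterial strains. The MIC (µg/mL) was recorded for each strain.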

The subject of another assay is Streptococcus pneumoniae. Kind of assay: Minimum inhibitory concentration against Streptococcus pneumoniae SV-1. Particulars: Streptococcus pneumoniae; read-out: MIC. Summed up:
as §1

Assay [1] relates to Mus musculus. Briefly: Median protective dose determined in acute lethal system infection caused by Escherichia coli vogel in CD-1 mice (single dose sc). Particulars: read-out: PD50. Summed up:
(§2)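 Acute lethal systemic infection in female Charles River CD-1 mice; compound given once, orally (po) or subcutaneously (sc), at the time of challenge. Median protective dose (PD50, mg/kg) derived from survival.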

The species named for assay [2] is Mus musculus. Kind of assay: Median protective dose determined in acute lethal system infection caused by Escherichia coli vogel in CD-1 mice (single dose perorally). The following applies: po, read-out: PD50. Summed up:
as §2

Assay [3] deals with Staphylococcus aureus. Kind of assay: Minimum inhibitory concentration against Staphylococcus aureus H-228. The following applies: Staphylococcus aureus; read-out: MIC. Summed up: as §1
The subject of a further assay is Providencia rettgeri. Kind of assay: Minimum inhibitory concentration against Providencia rettgeri M-1771. The following applies: Providencia rettgeri; read-out: MIC. Summed up: as §1
Another assay concerns Escherichia coli. Kind of assay: Minimum inhibitory concentration against Escherichia coli Vogel. The following applies: Escherichia coli; read-out: MIC. Summed up: as §1
In the next assay the test system is Klebsiella pneumoniae. Kind of assay: Minimum inhibitory concentration against Klebsiella pneumoniae MGH-2. Particulars: Klebsiella pneumoniae; read-out: MIC. Summed up:
as §1

Assay [4] deals with Staphylococcus aureus. Briefly: Minimum inhibitory concentration against Staphylococcus aureus UC-76. The following applies: Staphylococcus aureus; read-out: MIC. Summed up:
as §1

For the next assay, the system named is Enterobacter cloacae. Kind of assay: Minimum inhibitory concentration against […] MA-2646. Particulars: Enterobacter cloacae; read-out: MIC. Summed up:
as §1

For a further assay, the system named is Enterococcus faecalis. Kind of assay: Minimum inhibitory concentration against […] MGH-2. The following applies: Enterococcus faecalis; read-out: MIC. Summed up:
as §1

The next assay concerns Streptococcus pyogenes. Briefly: Minimum inhibitory concentration against Streptococcus pyogenes C-203. The following applies: Streptococcus pyogenes; read-out: MIC. Summed up: as §1
Assay [5] concerns Mus musculus. Kind of assay: Median protective dose determined in acute lethal system infection caused by Streptococcus pyogenes C-203 in CD-1 mice (single dose sc). Particulars: read-out: PD50. Summed up:
as §2

Assay [6] is filed under the species Mus musculus. Briefly: Median protective dose determined in acute lethal system infection caused by Streptococcus pyogenes C-203 in CD-1 mice (single dose perorally). The following applies: po, read-out: PD50. Summed up:
as §2

Converted amounts (≈) assume the structure as drawn.

As usually defined, the MIC is the smallest concentration in the dilution series that meets the test's criterion for growth inhibition. As to `NC1CN(c2nc3c(cc2F)c(=O)c(C(=O)O)cn3C2CC2)CC1c1ccccc1` (centres undefined), the MIC was 1.6 µg/mL (≈ 3.92 µM) in the assay with Pseudomonas aeruginosa; 0.1 µg/mL (≈ 0.245 µM) in the assay with Streptococcus pneumoniae; 0.1 µg/mL (≈ 0.245 µM) in the assay with Staphylococcus aureus [3]; 0.4 µg/mL (≈ 0.979 µM) in the assay with Providencia rettgeri; 0.1 µg/mL (≈ 0.245 µM) in the assay on Escherichia coli; 0.2 µg/mL (≈ 0.49 µM) in the assay on Klebsiella pneumoniae. In addition, the MIC in the assay with Staphylococcus aureus [4] is 0.05 µg/mL (≈ 0.122 µM); with Enterobacter cloacae, 0.1 µg/mL (≈ 0.245 µM); with Enterococcus faecalis, 0.2 µg/mL (≈ 0.49 µM); in the assay with Streptococcus pyogenes, 0.2 µg/mL (≈ 0.49 µM). Also, the ED50 is 6.5 mg/kg with Mus musculus [1] and 11 mg/kg in the assay listed under Mus musculus [2].
As to `NCC1CN(c2c(F)cc3c(=O)c(C(=O)O)cn(C4CC4)c3c2F)CC1c1ccccc1` (trans isomer), the MIC with Pseudomonas aeruginosa turned out to be 0.8 µg/mL (≈ 1.82 µM); with Streptococcus pneumoniae, 0.013 µg/mL (≈ 0.0296 µM); in the assay on Staphylococcus aureus [3], 0.013 µg/mL (≈ 0.0296 µM); in the assay with Providencia rettgeri, 0.1 µg/mL (≈ 0.228 µM); in the assay with Escherichia coli it was 0.05 µg/mL (≈ 0.114 µM); in the assay on Klebsiella pneumoniae it was 0.05 µg/mL (≈ 0.114 µM). Besides, the MIC was determined as 0.003 µg/mL (≈ 0.00683 µM) in the assay on Staphylococcus aureus [4], 0.05 µg/mL (≈ 0.114 µM) in the assay on Enterobacter cloacae, 0.013 µg/mL (≈ 0.0296 µM) in the assay with Enterococcus faecalis and 0.013 µg/mL (≈ 0.0296 µM) with Streptococcus pyogenes. For the same molecule, the results for the ED50 with Mus musculus [5] and in the assay listed under Mus musculus [6] were 1.6 mg/kg and 10 mg/kg, respectively.
On to `Nc1ccc(C2CN(c3c(F)cc4c(=O)c(C(=O)O)cn(C5CC5)c4c3F)CC2N)cc1` (trans isomer), for which the MIC was determined as 0.8 µg/mL (≈ 1.82 µM) with Pseudomonas aeruginosa; 0.1 µg/mL (≈ 0.227 µM) in the assay on Streptococcus pneumoniae; 0.1 µg/mL (≈ 0.227 µM) in the assay on Staphylococcus aureus [3]; 0.2 µg/mL (≈ 0.454 µM) with Providencia rettgeri; 0.05 µg/mL (≈ 0.114 µM) in the assay with Escherichia coli; 0.1 µg/mL (≈ 0.227 µM) in the assay with Klebsiella pneumoniae. Moreover, the MIC came to 0.025 µg/mL (≈ 0.0568 µM) in the assay on Staphylococcus aureus [4], 0.05 µg/mL (≈ 0.114 µM) in the assay on Enterobacter cloacae, 0.1 µg/mL (≈ 0.227 µM) in the assay with Enterococcus faecalis and 0.1 µg/mL (≈ 0.227 µM) in the assay on Streptococcus pyogenes. The ED50 was determined as 1.6 mg/kg in the assay on Mus musculus [1] and 10 mg/kg in the assay listed under Mus musculus [2].
As for `NCC1CN(c2nc3c(cc2F)c(=O)c(C(=O)O)cn3C2CC2)CC1c1ccco1` (trans isomer), the minimal inhibitory concentration (MIC) was 0.4 µg/mL (≈ 0.97 µM) with Pseudomonas aeruginosa; 0.025 µg/mL (≈ 0.0606 µM) with Streptococcus pneumoniae; 0.05 µg/mL (≈ 0.121 µM) in the assay with Staphylococcus aureus [3]; 0.2 µg/mL (≈ 0.485 µM) in the assay on Providencia rettgeri; 0.1 µg/mL (≈ 0.242 µM) in the assay with Escherichia coli; 0.1 µg/mL (≈ 0.242 µM) with Klebsiella pneumoniae. In addition, the MIC in the assay with Staphylococcus aureus [4] amounted to 0.013 µg/mL (≈ 0.0315 µM); in the assay with Enterobacter cloacae, 0.2 µg/mL (≈ 0.485 µM); in the assay on Enterococcus faecalis it was 0.05 µg/mL (≈ 0.121 µM); with Streptococcus pyogenes it was 0.05 µg/mL (≈ 0.121 µM). For the same molecule, the results for the ED50 in the assay on Mus musculus [5] and in the assay listed under Mus musculus [6] were 4.2 mg/kg and 36 mg/kg, respectively.
With `CC(C)c1ccc(C2CN(c3c(F)cc4c(=O)c(C(=O)O)cn(C5CC5)c4c3F)CC2N)cc1` (trans isomer), the MIC in the assay with Pseudomonas aeruginosa was 3.1 µg/mL (≈ 6.63 µM); with Streptococcus pneumoniae, 0.2 µg/mL (≈ 0.428 µM); with Staphylococcus aureus [3], 0.05 µg/mL (≈ 0.107 µM); in the assay with Providencia rettgeri it was 0.4 µg/mL (≈ 0.856 µM); in the assay on Escherichia coli, 0.4 µg/mL (≈ 0.856 µM); with Klebsiella pneumoniae, 0.4 µg/mL (≈ 0.856 µM). For the same molecule, the MIC in the assay on Staphylococcus aureus [4] stood at 0.025 µg/mL (≈ 0.0535 µM); in the assay with Enterobacter cloacae, 0.4 µg/mL (≈ 0.856 µM); with Enterococcus faecalis, 0.2 µg/mL (≈ 0.428 µM); with Streptococcus pyogenes, 0.2 µg/mL (≈ 0.428 µM). Moreover, the values for the ED50 in the assay on Mus musculus [5] and in the assay listed under Mus musculus [6] were 90 mg/kg and 100 mg/kg, respectively.
Consider `COc1ccc(C2CN(c3c(F)cc4c(=O)c(C(=O)O)cn(C5CC5)c4c3F)CC2N)cc1` (trans isomer), for which the minimal inhibitory concentration (MIC) with Pseudomonas aeruginosa worked out at 1.6 µg/mL (≈ 3.51 µM); with Streptococcus pneumoniae, 0.05 µg/mL (≈ 0.11 µM); with Staphylococcus aureus [3], 0.025 µg/mL (≈ 0.0549 µM); in the assay with Providencia rettgeri, 0.4 µg/mL (≈ 0.878 µM); in the assay with Escherichia coli it was 0.1 µg/mL (≈ 0.22 µM); in the assay on Klebsiella pneumoniae, 0.2 µg/mL (≈ 0.439 µM). Also, the minimal inhibitory concentration (MIC) was found to be 0.013 µg/mL (≈ 0.0285 µM) in the assay on Staphylococcus aureus [4], 0.1 µg/mL (≈ 0.22 µM) in the assay with Enterobacter cloacae, 0.1 µg/mL (≈ 0.22 µM) in the assay on Enterococcus faecalis and 0.05 µg/mL (≈ 0.11 µM) in the assay on Streptococcus pyogenes.
Consider `NCC1CN(c2nc3c(cc2F)c(=O)c(C(=O)O)cn3C2CC2)CC1c1ccccc1` (trans isomer), for which the MIC came out at 0.8 µg/mL (≈ 1.89 µM) in the assay with Pseudomonas aeruginosa; 0.013 µg/mL (≈ 0.0308 µM) with Streptococcus pneumoniae; 0.025 µg/mL (≈ 0.0592 µM) in the assay with Staphylococcus aureus [3]; 0.1 µg/mL (≈ 0.237 µM) in the assay on Providencia rettgeri; 0.05 µg/mL (≈ 0.118 µM) with Escherichia coli; 0.05 µg/mL (≈ 0.118 µM) in the assay on Klebsiella pneumoniae. The MIC in the assay on Staphylococcus aureus [4] was 0.006 µg/mL (≈ 0.0142 µM); in the assay on Enterobacter cloacae, 0.05 µg/mL (≈ 0.118 µM); in the assay with Enterococcus faecalis, 0.025 µg/mL (≈ 0.0592 µM); in the assay with Streptococcus pyogenes, 0.025 µg/mL (≈ 0.0592 µM). The ED50 in the assay on Mus musculus [5] amounted to 4.5 mg/kg; in the assay listed under Mus musculus [6] it was 27 mg/kg.
`Nc1ccc(C2CN(c3nc4c(cc3F)c(=O)c(C(=O)O)cn4C3CC3)CC2N)cc1` (trans isomer): the MIC in the assay on Pseudomonas aeruginosa came out at 1.6 µg/mL (≈ 3.78 µM); in the assay on Streptococcus pneumoniae, 0.2 µg/mL (≈ 0.472 µM); in the assay with Staphylococcus aureus [3], 0.2 µg/mL (≈ 0.472 µM); in the assay with Providencia rettgeri, 0.4 µg/mL (≈ 0.945 µM); with Escherichia coli it was 0.1 µg/mL (≈ 0.236 µM); in the assay on Klebsiella pneumoniae it was 0.2 µg/mL (≈ 0.472 µM). In addition, the MIC is 0.05 µg/mL (≈ 0.118 µM) with Staphylococcus aureus [4], 0.1 µg/mL (≈ 0.236 µM) with Enterobacter cloacae, 0.2 µg/mL (≈ 0.472 µM) with Enterococcus faecalis and 0.2 µg/mL (≈ 0.472 µM) with Streptococcus pyogenes. The ED50 is 3.1 mg/kg in the assay on Mus musculus [1] and 24 mg/kg in the assay listed under Mus musculus [2].

For the origin of these results see ChEMBL document CHEMBL1126564, “Synthesis and antimicrobial evaluation of a series of 7-[3-amino (or aminomethyl)-4-aryl (or cyclopropyl)-1-pyrrolidinyl]-4-quinolone- and -1,8-naphthyridone-3-carboxylic acids” (1993).
